Data as given in ChEMBL document CHEMBL1140809, “Design, synthesis, and biological evaluation of human sialidase inhibitors. Part 1: selective inhibitors of lysosomal sialidase (NEU1)” (Bioorg Med Chem Lett, 2008).

What was measured:
Format in all cases: cell-based
[1] = molecular target: Sialidase-1 (Homo sapiens, UniProt Q99519); experiment: Inhibition of human NEU1 expressed in HEK293 cells
Procedure, shortened: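 Homogenates of HEK-293 cells transiently co-transfected with full-length human NEU1 cDNA plus protective protein cDNA. Substrate: 4MU-NeuAc. One unit (nmol/h) of enzyme incubated 30–60 min. Each compound tested at four concentrations (0.05, 0.1, 0.5, 1). IC50 derived by non-linear regression of concentration–inhibition curves.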

[2] = molecular target: T1, Sialidase-3 (Homo sapiens, UniProt Q9UQ49); experiment: Inhibition of human NEU3 expressed in HEK293 cells
T1 sequence (Q9UQ49 whole entry): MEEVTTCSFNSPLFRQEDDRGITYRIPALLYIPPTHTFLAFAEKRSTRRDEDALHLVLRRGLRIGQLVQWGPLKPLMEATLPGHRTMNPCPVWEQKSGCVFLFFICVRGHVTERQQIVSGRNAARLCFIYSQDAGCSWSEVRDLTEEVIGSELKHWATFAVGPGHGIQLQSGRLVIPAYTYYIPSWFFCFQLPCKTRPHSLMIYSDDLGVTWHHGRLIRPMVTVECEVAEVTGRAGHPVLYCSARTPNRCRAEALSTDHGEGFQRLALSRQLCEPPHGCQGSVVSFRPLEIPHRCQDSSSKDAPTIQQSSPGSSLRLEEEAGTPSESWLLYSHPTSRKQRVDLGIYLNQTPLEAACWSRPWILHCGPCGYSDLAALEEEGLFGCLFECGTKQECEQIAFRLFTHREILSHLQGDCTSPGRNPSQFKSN
Procedure, shortened: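 Enzyme source: homogenates of HEK-293 cells transiently transfected with full-length human NEU3 cDNA. Substrate: mixed gangliosides. One unit (nmol/h) of enzyme incubated 30–60 min. Four test concentrations (0.05, 0.1, 0.5, 1). IC50 derived by non-linear regression of concentration–inhibition curves.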

[3] = molecular target: T2, Sialidase-4 (Homo sapiens, UniProt Q8WWR8); experiment: Inhibition of human NEU4 expressed in HEK293 cells
T2 sequence (Q8WWR8 whole entry): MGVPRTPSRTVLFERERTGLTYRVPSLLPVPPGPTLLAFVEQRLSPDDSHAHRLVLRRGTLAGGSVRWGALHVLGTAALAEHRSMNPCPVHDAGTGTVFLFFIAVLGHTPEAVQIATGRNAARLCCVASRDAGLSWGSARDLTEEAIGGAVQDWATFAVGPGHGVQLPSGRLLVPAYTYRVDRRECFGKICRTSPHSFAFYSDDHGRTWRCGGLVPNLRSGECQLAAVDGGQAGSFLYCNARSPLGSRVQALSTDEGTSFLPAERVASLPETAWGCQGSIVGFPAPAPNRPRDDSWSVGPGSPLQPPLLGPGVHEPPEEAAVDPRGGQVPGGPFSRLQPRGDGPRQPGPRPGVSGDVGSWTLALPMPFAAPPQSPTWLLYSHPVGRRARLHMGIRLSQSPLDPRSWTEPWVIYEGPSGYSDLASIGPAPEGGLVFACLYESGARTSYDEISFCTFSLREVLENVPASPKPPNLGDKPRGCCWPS
Procedure, shortened: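 Human NEU4 (full-length cDNA) transiently expressed in HEK-293 cells, with cell homogenates as the enzyme source. Substrate: 4MU-NeuAc. One unit (nmol/h) of enzyme incubated 30–60 min. Four concentrations tested (0.05, 0.1, 0.5, 1). IC50 derived by non-linear regression of concentration–inhibition curves.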

IC50 [1] [µM] | IC50 [2] [µM] | IC50 [3] [µM] | Structure (SMILES)
32 | > 1000 | – | CCCC(=O)NC[C@H](O)[C@H](O)[C@@H]1OC(C(=O)O)=C[C@H](O)[C@H]1NC(C)=O
– | – | > 1000 | CCCCC(=O)NC[C@H](O)[C@H](O)[C@@H]1OC(C(=O)O)=C[C@H](O)[C@H]1NC(C)=O
> 1000 | > 1000 | > 1000 | CC(=O)N[C@H]1[C@H]([C@@H](O)[C@@H](O)CNC(=O)C(C)(C)C)OC(C(=O)O)=C[C@@H]1O
58 | > 1000 | 580 | CC(=O)NC[C@H](O)[C@H](O)[C@@H]1OC(C(=O)O)=C[C@H](O)[C@H]1NC(C)=O

Continued, molecule first:

Structure (SMILES) | IC50 [1] [µM] | IC50 [2] [µM] | IC50 [3] [µM]
CC(=O)N[C@H]1[C@H]([C@@H](O)[C@@H](O)CNC(=O)CC(C)C)OC(C(=O)O)=C[C@@H]1O | 565 | > 1000 | > 1000
CC(=O)N[C@H]1[C@H]([C@@H](O)[C@@H](O)CNC(=O)C(C)C)OC(C(=O)O)=C[C@@H]1O | – | > 1000 | > 1000
CC(=O)N[C@H]1[C@H]([C@@H](O)[C@@H](O)CNC(=O)c2ccccc2)OC(C(=O)O)=C[C@@H]1O | 13 | 320 | 810
CC(=O)N[C@H]1[C@H]([C@@H](O)[C@@H](O)CNC(=O)C2CCCC2)OC(C(=O)O)=C[C@@H]1O | 135 | > 1000 | > 1000
CC(=O)N[C@H]1[C@H]([C@@H](O)[C@@H](O)CNC(=O)C2CC2)OC(C(=O)O)=C[C@@H]1O | 680 | > 1000 | 825
CCC(C)CC(=O)NC[C@H](O)[C@H](O)[C@@H]1OC(C(=O)O)=C[C@H](O)[C@H]1NC(C)=O (stereo partly specified) | > 1000 | > 1000 | > 1000
